M1 ag parental – counter-screen for M1 agonists: effect in parental CHO-K1 cells; Fluo-8 calcium fluorescence; scaled to maximal ATP response, vehicle zero; activation, % at 3 µM; 360,000 compounds, 0.48% hits; AID 602248; in the data active means activation above about 15%;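 further: untransfected CHO-K1 host cells lacking M1 receptor as counterscreen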
M1 PAM parental – nonselective activator or artifact in parental CHO-K1 calcium assay. activation, % at 3 µM. ATP EC20, Fluo-8 calcium fluorescence; 0% at ATP EC20, 100% at ATP max. 360,000 compounds, 0.02% hits. AID 602247;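 active means activation above the run cutoff, the mean activation of all test compounds plus 3 SD, cut at about 40% in these data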;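 further: peak over basal fluorescence ratio in a 140 s read after ATP addition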
OX1R antag-1 – blocks the human orexin 1 receptor; 330,000 compounds, 1.8% hits; OX1R-expressing cells, FRET antagonist read-out; inhibition, % at 6.6 µM; AID 485270; in the data active means inhibition mostly above about 38%, no sharp cut-off; inactive means mostly below about 40%
Target sequence (O43613 whole entry, looked up): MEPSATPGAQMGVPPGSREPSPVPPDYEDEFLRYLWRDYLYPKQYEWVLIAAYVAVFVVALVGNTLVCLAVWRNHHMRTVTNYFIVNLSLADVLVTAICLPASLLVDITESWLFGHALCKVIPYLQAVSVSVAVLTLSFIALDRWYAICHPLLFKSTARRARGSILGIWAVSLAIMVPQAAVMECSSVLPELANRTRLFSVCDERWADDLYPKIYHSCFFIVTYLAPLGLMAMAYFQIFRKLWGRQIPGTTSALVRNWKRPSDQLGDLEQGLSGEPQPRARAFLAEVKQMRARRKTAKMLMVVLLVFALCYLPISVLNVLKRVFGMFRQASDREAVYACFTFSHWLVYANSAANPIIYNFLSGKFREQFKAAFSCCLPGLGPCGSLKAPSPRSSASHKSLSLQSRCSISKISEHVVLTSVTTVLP
OX1R antag-2 – blocks the human orexin 1 receptor. inhibition, % at 5 µM. AID 434989. CHO/OX1R cells, Fluo-8 calcium fluorescence, orexin A. O43613. 330,000 compounds, 0.43% hits;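 active means inhibition above its plate's threshold, mean inhibition of all tested compounds on the plate plus 3 SD, cut at about 37% in these data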
CHO parental Ca – counter-screen: ATP calcium response change in parental CHO cells. parental CHO-K1, ATP-induced calcium, Fluo-8 fluorescence. inhibition, % at 5.6 µM. 330,000 compounds, 0.63% hits. AID 463079;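 active means inhibition above that plate's mean sample inhibition plus 3 SD, cut at about 26% in these data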
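test system = CHO parental line | reagent = ATP stimulus | measured by = intracellular calcium via Fluo-8 no-wash fluorescent dye | control set = ATP and no-ATP DMSO wells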
CHO-K1 Ca antag – nonselective inhibitor or artifact in parental CHO-K1 cells; ATP-induced calcium, Fluo-8 fluorescence; inhibition, % at 3 µM; 360,000 compounds, 0.6% hits; AID 602250;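 active means inhibition above a per-plate cutoff, the plate's mean sample inhibition plus 3 SD, cut at about 24% in these data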
OX1R Fluo8 conf – OX1R (human) antagonism, confirmed; shares compounds with OX1R antag-2; CHO/OX1R cells, orexin A calcium Fluo-8 fluorescence; inhibition, % at 5 µM; 1,100 compounds, 38% hits; AID 492963; in the data active means inhibition above about 29%
CHO Ca counter – counter-screen for OX1R antagonists: effect in parental CHO cells; inhibition, % at 5.6 µM; AID 492965; shares compounds with OX1R antag-2; 1,100 compounds, 9.3% hits; parental CHO-K1, ATP-induced calcium, Fluo-8 fluorescence;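 active means inhibition above a per-plate limit, the mean inhibition of that plate's test compounds plus 3 SD, cut at about 25% in these data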
OX1R HTRF conf – confirmation of human orexin 1 receptor antagonists, HTRF format; shares compounds with OX1R antag-1; OX1R-expressing cells, HTRF antagonist assay; inhibition, % at 6.6 µM; 1,800 compounds, 49% hits; in the data active means inhibition above about 55%;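 further: CHO cells expressing OX1R stimulated with orexin A at about EC80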
CHO-K1 HTRF cnt – counter-screen for OX1R antagonists: effect in parental CHO-K1 cells. shares compounds with OX1R antag-1. HTRF counterscreen. inhibition, % at 6.6 µM. 1,800 compounds, 48% hits. AID 493232; in the data active means inhibition above about 17%
Hits are given with their value; n = inactive; x = no result given. This is a sample that favours compounds with a hit; in the whole collection about 2.9% have one here.

SMILES	M1 ag parental	M1 PAM parental	OX1R antag-1	OX1R antag-2	CHO parental Ca	CHO-K1 Ca antag	OX1R Fluo8 conf	CHO Ca counter	OX1R HTRF conf	CHO-K1 HTRF cnt
COc1ccccc1Nc1nc(N)nc(-c2cc3ccccc3o2)n1	n	n	77	n	n	n	31	n	65	n
CC(=O)c1sc(N/N=C/c2cccc(O)c2)nc1C	n	n	n	n	n	n	x	x	x	x
COC(=O)N/N=C/c1ccc([N+](=O)[O-])s1	n	n	105.8	n	n	n	x	x	n	84.9
COc1ccc(-c2nc(/C=C3\C(C)=Nc4ccccc43)c(O)o2)cc1	n	n	n	n	n	n	n	n	x	x
O=C(CSc1ccc(Br)c2cccc(Cl)c12)Nc1ccc(S(=O)(=O)Nc2nccs2)cc1	n	n	96.5	79.6	n	n	73.6	n	89.8	n
Cc1nc2ccc(NC(=O)[C@@H](NC(=O)c3c(F)cccc3F)C(C)C)cc2s1	n	n	n	n	n	n	x	x	x	x
c1ccc2c(-c3nc4ncccc4o3)cccc2c1	n	n	90	n	n	n	x	x	89	n
Cn1cc(/C=C(\C#N)C(=O)Nc2ccccc2O)c2ccccc21	n	n	67.8	56.7	n	n	56.7	n	89.4	n
Cc1nn2c(-c3cccc(NC(=O)c4ccco4)c3)nnc2c2ccccc12	n	n	n	n	n	n	x	x	x	x
COc1ccc(NC(=O)C[C@H]2C(=O)N(c3ccc(Br)cc3)C[C@@H]2CSC)cc1	n	n	x	x	x	n	x	x	x	x
O=C(NNC(=O)c1cc(-c2ccccc2)nc2ccccc12)Nc1cccc(Cl)c1	n	n	89.6	n	n	n	x	x	n	n
C=CCNc1sc(C(=O)c2ccccc2)c(N)c1-c1nc2ccccc2s1	n	n	92.9	n	n	n	x	x	n	n
CC(Cl)C(=O)Nc1cc(C(F)(F)F)ccc1N1CCOCC1 (stereo not drawn)	n	n	94	n	n	n	x	x	n	n
O=c1[nH]c(SCc2nc3c(cnn3-c3ccccc3)c(=O)[nH]2)nc2ccccc12	n	n	x	x	x	n	x	x	x	x
N#C/C(=N\Nc1ccccc1)C(N)=S	n	n	n	n	n	n	x	x	x	x
Cc1ccccc1OCc1nnc(SCC(=O)O)n1Cc1ccccc1	n	n	n	n	n	n	x	x	x	x
COc1ccc(N2CCN(C(=O)CSc3nc4ccccc4c(=O)[nH]3)CC2)cc1	n	n	n	n	n	n	x	x	x	x
O=C(COC(=O)C12CC3CC(CC(Cl)(C3)C1)C2)N1CCCCC1	n	n	n	n	n	n	x	x	x	x
Cc1cccc(N2CCN(C(=O)C3CCN(c4ncnc5c4nc4n5CCCCC4)CC3)CC2C)c1 (stereo not drawn)	n	n	n	n	n	n	n	n	x	x
CCn1c2ccccc2c2cc(NC(=O)CSc3nnc(-c4cccc(OC)c4)n3N)ccc21	n	n	92.8	47.0	n	n	47.2	n	90.8	n
COc1ccc(NC(=O)c2cc3c([nH]c4ccccc43)c(C)n2)cc1	n	n	95.6	n	n	n	n	n	n	n
COc1ccc(N2CCN(C3CC(=O)N(Cc4ccccc4)C3=O)CC2)cc1 (stereo not drawn)	n	n	n	n	n	n	x	x	x	x
Cc1ccc(S(=O)(=O)N2Cc3ccccc3CC2C(=O)Nc2ccc3c(c2)OCO3)cc1 (stereo not drawn)	n	n	n	n	n	n	x	x	x	x
Cc1ccc(-c2nc(NCc3cccnc3)c3ccccc3n2)cc1	n	n	n	n	n	n	x	x	x	x
Cc1cccc2c(N=O)c(O)n(CCc3ccccc3)c12	n	n	n	n	n	n	x	x	x	x
SMILES	M1 ag parental	M1 PAM parental	OX1R antag-1	OX1R antag-2	CHO parental Ca	CHO-K1 Ca antag	OX1R Fluo8 conf	CHO Ca counter	OX1R HTRF conf	CHO-K1 HTRF cnt
Cc1cccc(Nc2ccc3nonc3c2[N+](=O)[O-])c1C	n	n	n	n	n	n	x	x	x	x
CN(C)C(CNC(=O)c1cc2ccccc2oc1=O)c1ccccc1 (stereo not drawn)	n	n	92	n	n	n	x	x	n	43
CCN(CC(=O)Nc1sc2c(c1C#N)CCCC2)Cc1nc2ccccc2c(=O)[nH]1	n	n	83	n	n	n	x	x	58	n
O=C(COC(=O)C12CC3CC(CC(O)(C3)C1)C2)Nc1ccc(Cl)cc1F	n	n	n	n	n	n	x	x	x	x
COCCn1c(=N)c(C(=O)NCc2ccco2)cc2c(=O)n3cc(C)ccc3nc21	n	n	107.7	n	n	n	x	x	n	68.9
O=C(CCn1nc(-c2ccccc2)ccc1=O)N1CCCC1	n	n	n	n	n	n	x	x	x	x
COc1cccc(-c2nn(C)c3sc(C(=O)N4CCN(c5ccccn5)CC4)cc23)c1	n	n	78	n	n	n	x	x	n	n
Cc1ccc(Cn2c(=N)c(C(=O)NCC3CCCO3)cc3c(=O)n4cccc(C)c4nc32)cc1 (stereo not drawn)	n	n	n	n	n	n	x	x	x	x
NC(=O)c1c(NC(=O)c2cc3ccccc3o2)sc2c1CCC2	n	n	105.7	n	n	n	n	n	85.0	n
CCOC(=O)c1c(C#N)cnn1-c1ccc(C)cc1	n	n	n	n	n	n	x	x	x	x
O=C(O)CN1C(=O)/C(=C/c2cccc(Cl)c2)Oc2ccccc21	n	n	77	n	n	n	n	n	66	n
Cc1ccnc(NC(=O)c2ccc([N+](=O)[O-])o2)c1	n	n	94.0	n	n	n	x	x	n	68.2
CCN(C[C@H]1N[C@@](Cc2ccccc2)(C(=O)OC)[C@H]2C(=O)N(C)C(=O)[C@@H]12)S(=O)(=O)c1ccc(OC)cc1	n	n	n	n	n	n	x	x	x	x
CCNC(=O)C12CCC(C)(C(=O)O1)C2(C)C (stereo not drawn)	n	n	n	n	n	n	n	n	x	x
COc1ccccc1C(=O)Nc1nnc(-c2ccco2)s1	n	n	59	55	n	n	n	n	56	n
NC(=O)c1ccsc1NC(=O)c1ccc2c(c1)CCCC2	n	n	79	n	n	n	x	x	66	n

From PubChem
